19 compounds from ChEMBL document CHEMBL1121570, “3-(4-Piperidinylalkyl)indoles, selective inhibitors of neuronal 5-hydroxytryptamine uptake” (J Med Chem, 1980) can be followed below.

The target of test [1] is Sodium-dependent serotonin transporter (Homo sapiens, UniProt P31645). It counts as functional, organism-based.
In test [2] the test system is Mus musculus. Put plainly: Compound was tested for potentiation of 5-HTP in mouse after subcutaneous administration. It counts as functional. Conditions: sc. An outline of the steps: (§1)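 Mice in groups of eight received L-5-HTP 100 mg/kg ip in 0.9% NaCl. Drug was given sc 30 min after 5-HTP. Tremor was rated at 75 min (0 none, 1 moderate, 2 severe). ED50 is the dose giving a mean score of 1, derived from the group global scores.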

Test [3] deals with Rattus norvegicus. Description: Antagonism of tetrabenazine ptosis in rat after oral administration. It counts as functional, organism-based. The procedure, abridged: (§2)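 Rats dosed orally 0.5 h before tetrabenazine (10 mg/kg, sc). Ptosis scored present or absent 1 h later. ED50 taken as the dose preventing ptosis in 50% of animals.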
The target in test [4] is Sodium-dependent serotonin transporter (Rattus norvegicus, UniProt P31652). Description: Inhibition of uptake of 5-HT in rat brain cortex. It counts as functional, tissue-based.
Sodium-dependent serotonin transporter (Rattus norvegicus, UniProt P31652), sequence (P31652 whole entry): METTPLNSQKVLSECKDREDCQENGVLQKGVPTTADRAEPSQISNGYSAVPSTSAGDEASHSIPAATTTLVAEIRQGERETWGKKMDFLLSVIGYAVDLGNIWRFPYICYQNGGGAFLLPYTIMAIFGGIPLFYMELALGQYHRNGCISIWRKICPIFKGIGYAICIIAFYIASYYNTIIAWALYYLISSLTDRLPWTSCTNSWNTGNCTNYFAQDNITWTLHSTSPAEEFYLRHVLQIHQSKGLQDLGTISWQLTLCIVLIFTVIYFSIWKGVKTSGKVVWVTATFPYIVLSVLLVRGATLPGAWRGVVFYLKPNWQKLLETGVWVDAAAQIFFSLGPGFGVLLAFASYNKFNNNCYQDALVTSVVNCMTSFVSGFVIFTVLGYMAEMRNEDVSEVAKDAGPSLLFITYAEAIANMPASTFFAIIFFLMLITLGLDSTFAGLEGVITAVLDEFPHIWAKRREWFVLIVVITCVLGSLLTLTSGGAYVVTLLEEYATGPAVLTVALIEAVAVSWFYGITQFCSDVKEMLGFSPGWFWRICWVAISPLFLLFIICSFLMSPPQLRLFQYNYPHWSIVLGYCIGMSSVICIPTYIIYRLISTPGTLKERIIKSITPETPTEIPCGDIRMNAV
For test [5], the target named is Sodium-dependent dopamine transporter (Rattus norvegicus, UniProt P23977). Description: Inhibition of uptake of dopamine (DA) rat brain striatum. It is filed as functional, tissue-based. An outline of the steps:
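Brain synaptosomes from immature female rats (19-21 days) were incubated 5 min at 37 °C with labelled amine at 10⁻⁷ M. Four to six drug concentrations were run in duplicate. IC50 is the concentration inhibiting uptake by 50%.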

The target in test [6] is Norepinephrine transporter (Rattus norvegicus, UniProt Q9WTR4). Description: Inhibition of uptake of noradrenaline in rat brain hypothalamus. It is filed as functional, tissue-based. An outline of the steps: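 Brain synaptosomes from immature female rats (19-21 days) were incubated 5 min at 37 °C with labelled amine at 10⁻⁷ M. Four to six drug concentrations were run in duplicate.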
Norepinephrine transporter, sequence (Q9WTR4 whole entry): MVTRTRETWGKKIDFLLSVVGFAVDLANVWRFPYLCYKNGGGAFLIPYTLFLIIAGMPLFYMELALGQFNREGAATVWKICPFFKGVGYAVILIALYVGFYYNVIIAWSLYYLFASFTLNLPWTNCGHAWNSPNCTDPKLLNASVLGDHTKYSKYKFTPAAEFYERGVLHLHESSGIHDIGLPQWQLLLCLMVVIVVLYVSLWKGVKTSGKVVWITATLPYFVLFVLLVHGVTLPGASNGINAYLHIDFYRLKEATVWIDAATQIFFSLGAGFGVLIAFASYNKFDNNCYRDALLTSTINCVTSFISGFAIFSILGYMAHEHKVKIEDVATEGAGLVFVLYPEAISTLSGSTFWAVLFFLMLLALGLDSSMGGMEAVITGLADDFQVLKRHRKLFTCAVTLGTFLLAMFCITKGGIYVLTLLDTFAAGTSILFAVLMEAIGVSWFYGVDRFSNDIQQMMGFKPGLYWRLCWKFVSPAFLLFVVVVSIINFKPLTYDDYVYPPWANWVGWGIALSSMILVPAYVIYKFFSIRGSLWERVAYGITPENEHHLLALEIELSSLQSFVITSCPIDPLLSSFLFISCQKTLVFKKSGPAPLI

Test [7] concerns Mus musculus. Description: Potentiation of 5-HTP in mouse after subcutaneous administration. It is filed as functional, organism-based. The procedure, abridged:
as §1

The subject of test [8] is Rattus norvegicus. Put plainly: Antagonism of tetrabenazine ptosis in rat after oral administration. It is filed as functional. An outline of the steps: as §2
Test [9] relates to Mus musculus. Description: Compound was tested for potentiation of 5-HTP in mouse after subcutaneous administration; Inactive at the dose 3 mg/kg. It counts as functional, organism-based. Set-up: dose 3 mg/kg. The procedure, abridged:
as §1

The subject of test [10] is Rattus norvegicus. Description: Antagonism of tetrabenazine ptosis in rat after oral administration; Inactive at the dose 10 mg/kg. It counts as functional, organism-based. On the set-up: dose 10 mg/kg. The procedure, abridged:
as §2

In test [11] the test system is Mus musculus. Description: Compound was tested for potentiation of 5-HTP in mouse after subcutaneous administration; Inactive at 25 mg/kg. It counts as functional, organism-based. On the set-up: dose 25 mg/kg. The procedure, abridged:
as §1

Calls of active or inactive are those of the source. No cut-off for these calls is given here. A value given as a limit tells only on which side of the number the result lay.

Sodium-dependent serotonin transporter (Homo sapiens, UniProt P31645), sequence (P31645 whole entry): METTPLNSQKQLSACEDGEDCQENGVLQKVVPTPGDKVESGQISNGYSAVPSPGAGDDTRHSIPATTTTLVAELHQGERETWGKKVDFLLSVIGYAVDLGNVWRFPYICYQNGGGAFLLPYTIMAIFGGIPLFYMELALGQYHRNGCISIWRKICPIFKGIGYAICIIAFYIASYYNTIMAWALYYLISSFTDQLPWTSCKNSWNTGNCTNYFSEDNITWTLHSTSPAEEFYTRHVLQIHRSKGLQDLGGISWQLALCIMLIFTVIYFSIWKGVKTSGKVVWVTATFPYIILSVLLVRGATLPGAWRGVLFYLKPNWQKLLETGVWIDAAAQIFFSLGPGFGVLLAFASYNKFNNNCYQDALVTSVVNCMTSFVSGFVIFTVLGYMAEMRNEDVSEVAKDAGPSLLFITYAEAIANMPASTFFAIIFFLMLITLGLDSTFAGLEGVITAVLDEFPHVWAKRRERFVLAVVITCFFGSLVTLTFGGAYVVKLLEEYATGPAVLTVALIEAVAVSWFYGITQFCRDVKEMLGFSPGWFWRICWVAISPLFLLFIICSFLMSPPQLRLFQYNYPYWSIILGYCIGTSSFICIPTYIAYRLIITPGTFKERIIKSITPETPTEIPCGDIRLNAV
Sodium-dependent dopamine transporter, sequence (P23977 whole entry): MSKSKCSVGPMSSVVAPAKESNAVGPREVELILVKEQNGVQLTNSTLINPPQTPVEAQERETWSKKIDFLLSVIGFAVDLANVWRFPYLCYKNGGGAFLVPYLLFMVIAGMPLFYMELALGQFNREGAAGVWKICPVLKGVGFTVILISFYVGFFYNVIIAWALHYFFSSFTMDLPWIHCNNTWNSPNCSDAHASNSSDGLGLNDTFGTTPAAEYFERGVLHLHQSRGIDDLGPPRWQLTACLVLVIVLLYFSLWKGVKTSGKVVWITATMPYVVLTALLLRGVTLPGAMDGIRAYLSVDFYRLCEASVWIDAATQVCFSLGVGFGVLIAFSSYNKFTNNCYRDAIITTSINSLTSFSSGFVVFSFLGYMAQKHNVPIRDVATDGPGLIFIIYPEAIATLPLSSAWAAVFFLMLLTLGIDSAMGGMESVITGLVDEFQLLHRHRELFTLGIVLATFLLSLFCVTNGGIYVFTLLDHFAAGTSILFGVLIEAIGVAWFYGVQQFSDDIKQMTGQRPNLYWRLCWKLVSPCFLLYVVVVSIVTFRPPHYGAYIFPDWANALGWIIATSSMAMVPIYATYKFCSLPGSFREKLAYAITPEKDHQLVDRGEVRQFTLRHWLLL

For `c1ccc2c(CC3CCNCC3)c[nH]c2c1`, the IC50 in [1] was found to be 550 nM; in [4], 50 nM; in test [5], 20 µM; in [6], 1500 nM. Also, the ED50 with Mus musculus [2] is 10 mg/kg. Moreover, the AD50 result in the test on Rattus norvegicus [3] is “inactive”.
Consider `c1ccc(-c2[nH]c3ccccc3c2CCC2CCNCC2)cc1`, for which the IC50 in [1] was greater than 1000 nM; in test [4], 2200 nM; in test [5], 3.5 µM; in test [6], 1500 nM. Moreover, in the test on Mus musculus [7], the ED50 result is “inactive”. Moreover, the AD50 entry with Rattus norvegicus [3] is “inactive”.
For `Fc1ccc2[nH]cc(CC3CCNCC3)c2c1`, the IC50 in test [1] stood at 170 nM; in [5], 7 µM; in [6], 1000 nM. Besides, in the test on Mus musculus [2], the ED50 worked out at 32 mg/kg. This compound displayed an AD50 in the test on Rattus norvegicus [8] of 100 mg/kg.
With `c1ccc2c(CCC3CCNCC3)c[nH]c2c1` [INDALPINE], the IC50 in test [1] was 30 nM; in test [4], 10 nM; in test [5] it was 18 µM; in test [6], 1600 nM. For the same compound, the ED50 in the test on Mus musculus [2] was found to be 4 mg/kg.
`CN1CCC(CCc2cn(C)c3ccccc23)CC1`: the IC50 in [1] was greater than 1000 nM; in test [4], 1700 nM; in test [5], greater than 100 µM; in test [6], greater than 10000 nM. For the same compound, the ED50 result in the test on Mus musculus [7] is “inactive”. Further, the AD50 result in the test on Rattus norvegicus [3] was “inactive”.
In the case of `c1ccc(Cn2cc(CCC3CCNCC3)c3ccccc32)cc1`, the IC50 is greater than 1000 nM in test [1], 1900 nM in test [4], 0.3 µM in [5] and 5000 nM in test [6]. Besides, in the test on Mus musculus [7], the ED50 entry was “inactive”. Further, the AD50 result in the test with Rattus norvegicus [3] was “inactive”.
For the compound `COc1ccc2[nH]cc(CC3CCNCC3)c2c1`, the IC50 in test [1] was greater than 1000 nM; in [4] it was 1000 nM; in test [5] it was greater than 100 µM; in test [6] it was 9000 nM. Further, the ED50 entry with Mus musculus [7] is “inactive”. In addition, the AD50 entry in the test on Rattus norvegicus [3] is “inactive”.
Regarding `Clc1ccc2[nH]cc(CC3CCNCC3)c2c1`, the IC50 is greater than 1000 nM in test [1], 700 nM in test [4], 12 µM in [5] and 1800 nM in [6]. Also, the ED50 entry in the test with Mus musculus [9] was “inactive”. Further, in the test with Rattus norvegicus [10], the AD50 result is “inactive”.
As to `Oc1ccc2c(CCC3CCNCC3)c[nH]c2c1`, the IC50 in test [1] was greater than 1000 nM; in test [4], 1500 nM; in [5], 0.15 µM; in [6], 600 nM. Moreover, the ED50 result with Mus musculus [7] was “inactive”. In the test on Rattus norvegicus [3], the AD50 entry is “inactive”.
Take `Oc1ccc2[nH]cc(CCC3CCNCC3)c2c1`: the IC50 in test [1] was found to be 20 nM; in [4], 600 nM; in [5] it was 2.7 µM; in test [6], 1000 nM. Further, in the test on Mus musculus [7], the ED50 result was “inactive”. Besides, in the test with Rattus norvegicus [3], the AD50 result is “inactive”.
For the compound `Cc1[nH]c2ccccc2c1CCC1CCNCC1`, the IC50 was greater than 1000 nM in [1], 2500 nM in test [4], 23 µM in test [5] and 6500 nM in [6]. In addition, the ED50 entry in the test on Mus musculus [7] was “inactive”. The compound further registered an AD50 with Rattus norvegicus [8] greater than 100 mg/kg.
Take `Clc1ccc2[nH]cc(CCC3CCNCC3)c2c1`: the IC50 worked out at 220 nM in test [1], 130 nM in test [4], 1.5 µM in test [5] and 650 nM in [6]. Also, in the test with Mus musculus [7], the ED50 entry was “inactive”. The AD50 entry in the test with Rattus norvegicus [3] is “inactive”.
For `CN(C)CCCN1c2ccccc2CCc2ccc(Cl)cc21` [CLOMIPRAMINE], the ED50 in the test on Mus musculus [2] was 6.5 mg/kg. In the test with Rattus norvegicus [8], the AD50 worked out at 45 mg/kg. Also, the IC50 in test [5] amounted to 1 µM.
For `Brc1ccc2[nH]cc(CC3CCNCC3)c2c1`, the IC50 in test [1] came out at 1000 nM; in [4], 700 nM; in [5], 8 µM; in test [6], 600 nM. Besides, the ED50 result in the test on Mus musculus [9] was “inactive”. In the test on Rattus norvegicus [8], this compound displayed an AD50 of 10 mg/kg.
In the case of `CN1CCC(CCc2c[nH]c3ccccc23)CC1`, the IC50 is greater than 1000 nM in test [1], 450 nM in test [4], 6.5 µM in [5] and 40000 nM in test [6]. Further, in the test on Mus musculus [7], the ED50 result was “inactive”. Besides, the AD50 result with Rattus norvegicus [3] is “inactive”.
On to `Cn1cc(CCC2CCNCC2)c2ccccc21`, for which the IC50 was found to be 400 nM in test [1], 400 nM in test [4], 30 µM in test [5] and 1300 nM in [6]. Moreover, in the test with Mus musculus [11], the ED50 result was “inactive”. In addition, the AD50 result with Rattus norvegicus [3] was “inactive”.
Regarding `c1ccc2c(CCCC3CCNCC3)c[nH]c2c1`, the concentration for half-maximal inhibition (IC50) in test [1] came to 60 nM; in test [4], 40 nM; in test [5] it was 3 µM; in [6], 500 nM. Also, in the test on Mus musculus [2], the ED50 was 8 mg/kg. Moreover, the AD50 in the test with Rattus norvegicus [8] is 56 mg/kg.
In the case of `COc1ccc2[nH]cc(CCC3CCNCC3)c2c1`, the half-maximal inhibitory concentration (IC50) in test [1] is greater than 1000 nM; in test [4] it was 140 nM; in test [5], 20 µM; in test [6], 3000 nM. The ED50 entry in the test with Mus musculus [7] was “inactive”. In addition, in the test on Rattus norvegicus [3], the AD50 result was “inactive”.
Take `O=C(O)/C=C/C(=O)O.c1ccc(-n2cc(CCC3CCNCC3)c3ccccc32)cc1`: the IC50 is greater than 1000 nM in test [1], 1000 nM in [4], 20 µM in test [5] and 400 nM in test [6]. The ED50 result with Mus musculus [7] was “inactive”. The compound further had an AD50 in the test on Rattus norvegicus [8] greater than 100 mg/kg.

What is called IC50 is the concentration needed to halve the response being measured. Low values mean greater potency, high ones weaker potency. As usually defined, the ED50 is the dose that gives a 50% effect, or the effect in half of the subjects.
